Measured values from publication PMC5312682 (Journal of neurochemistry, 2017).

Legend:
[1] = system: Thy1-hAPP^Lond/Swe+ mice and WT littermates; assay: Morris Water Maze; format: in vivo, mouse
Outline: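 Dose-response cohort: APPLond/Swe+ and WT littermates aged 6.7 months, given 3, 10 or 30 mg/kg SC daily for 60 days (n=4–5 per group). MWM started after 35 days of dosing, with hidden-platform learning followed by reversal-learning hidden-platform trials. Mice floating extensively or unable to swim were excluded. Analysis used repeated-measures ANOVA with Dunnett's or one-way ANOVA with Fisher's LSD; mean ±SEM.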

[2] = system: synaptophysin, iba1; assay: Synaptophysin and iba1 immunohistochemistry in brain; format: in vivo, mouse
Outline: (§1)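 After behavioural testing at the end of chronic daily SC dosing, APPLond/Swe+ and WT mice were perfused with PBS and brains collected. Brains were bisected sagittally: one half was frozen at −80°C, and the other was fixed overnight in 4% formalin, then kept at 4°C in 30% sucrose until processing.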

[3] = system: Aβ; assay: Aβ pathology; format: in vivo, mouse; conditions: APP^Lond/Swe+ mice, 10 mg/kg/d chronic
Outline: as §1

[4] = biological target: CNS-relevant targets, including opioid, adrenergic, nACR, mAChR, and NMDA receptors, neurotransmitter transporters and ion channels; assay: Off-target binding, CNS-relevant targets; conditions: read-out: off-target affinity Ki; most CNS-relevant targets; Supplemental table 2
[5] = system: transgenic SC_APP C. elegans; assay: C. elegans neurotoxicity assay; format: in vivo
[6] = system: Thy1-hAPP^Lond/Swe+ mice and WT littermates; assay: Y-maze test; format: in vivo, mouse
Outline: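 Y-maze spontaneous alternation and total arm entries in APPLond/Swe+ and WT littermates dosed SC daily, tested during the active cycle in balanced morning and afternoon sessions. Chronic study: 10 mg/kg, tested after 50 days of dosing. Dose-response study: 3, 10 or 30 mg/kg for 60 days. Alternation was compared with a 50% theoretical mean by one-sample t-test; mean ±SEM.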

[7] = system: IL1β; assay: qRT-PCR of inflammatory markers in cortical tissue; format: in vivo, mouse; conditions: APP^Lond/Swe+ mice, dose-response cohort
[8] = system: Thy1-hAPP^Lond/Swe+ mice and WT littermates; assay: Sociability / social discrimination test; format: in vivo, mouse; conditions: for sociability test: preference mouse cup vs empty cup: 10 mg/kg/d SC, after 35 days of dosing
Outline: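 APPLond/Swe+ and WT littermates dosed SC daily in late afternoon; on test days, dosing followed testing. Chronic study: 10 mg/kg for 64 days from 4.5 months; sociability measured as exploration of a cup holding a C57Bl/6 mouse vs an empty cup. Dose-response study: 3, 10 or 30 mg/kg from 6.7 months; social discrimination of novel vs familiar mouse after 30 days of dosing, by t-test.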

[9] = system: human SK-N-SH neuroblastoma cells; assay: Intracellular calcium assay; format: cell-based; conditions: for calcium response: compound alone
[10] = biological target: Sig2R; conditions: read-out: Ki Sig2R; ref Sahn et al. 2016; cited from earlier work
[11] = system: Thy1-hAPP^Lond/Swe+ mice and WT littermates; format: in vivo, mouse
Outline: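 APPLond/Swe+ and WT littermates, single-housed on a reverse light cycle, balanced for body weight and pre-dose locomotor activity. Dosing was 10 mg/kg SC once daily in late afternoon for 64 days, started at 4.5 months of age. Activity chamber was run first in the behavioural battery, during the active cycle. After behavioural testing, blood and organs were collected at sacrifice for blood chemistry and histopathology.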

[12] = PK study in mice; format: in vivo, C57Bl/6J mice; conditions: mouse; for bioavailability: AUC(0-3h) vs intravenous
[13] = system: microglia; conditions: induced by fragments of amyloid beta; ref Behensky et al. 2013; cited from earlier work
[14] = system: neural progenitor cells derived from adult rat brain; conditions: ref Liu et al. 2009; cited from earlier work

CN1CCN(c2ccc3c(c2)[C@H]2C[C@@H]3CCN2C(=O)OCc2ccccc2)CC1 [SAS-0132]
MWM hidden platform learning phase ([1]; APP^Lond/Swe+ mice): had no effect on the cognitive functions
MWM reversal learning trials ([1]; APP^Lond/Swe+ mice): no significant effects of SAS-0132 treatment
MWM reversal learning probe trial: target quadrant preference ([1]; APP^Lond/Swe+ mice, 10 mg/kg): showed target quadrant preference
MWM reversal learning: escape latency vs vehicle ([1]; APP^Lond/Swe+ mice, 3 and 10 mg/kg): non-significant decreased escape latency
MWM probe trial: target quadrant preference ([1]; WT mice, 3 mg/kg): showed a clear preference for the target quadrant
MWM reversal probe trial: target quadrant preference ([1]; WT mice, 3 mg/kg): all WT groups showed target quadrant preference with the exception of the 3 mg/kg dose group
MWM hidden platform learning: escape latency ([1]; WT mice, 3 and 30 mg/kg, started after 35 days of dosing): found the escape platform faster than the vehicle-treated WT mice
MWM reversal learning day 2: escape latency ([1]; WT mice, 10 and 30 mg/kg): found the escape platform faster than WT mice treated with vehicle
MWM reversal learning probe trial: target quadrant preference ([1]; WT mice, 10 and 30 mg/kg): demonstrated recall and showed target quadrant preference
synaptophysin immunoreactivity, CA3 (synapse loss) ([2]; APP^Lond/Swe+ mice, 10 mg/kg/d chronic): did not alter the extent of synapse loss
iba1 immunoreactivity ([2]; WT or APP^Lond/Swe+ mice, chronic daily dosing study): no drug-related effects
intracellular Aβ immunoreactivity (cortex, hippocampus, amygdala) [3]: does not affect levels of intracellular Aβ
soluble and insoluble Aβ40 and Aβ42 (ELISA) vs vehicle [3]: no significant difference
Ki [4]: 0.5 to 10 µM
neurodegeneration of VC4 and VC5 neurons vs vehicle ([5]; 200 µM, 5-day treatment, day 5 of adulthood, SC_APP worms, p < 0.01): decreased neurodegeneration
neuroprotection in animals with vem-1 (PGRMC1) knocked-down by RNAi ([5]; 200 µM, SC_APP worms, vem-1 RNAi co-treatment): provided no further neuroprotection
functional classification at Sig2R/PGRMC1 ([5]; from C. elegans data compared with vem-1 null mutations): Sig2R/PGRMC1 antagonists
Y-maze total arm entries ([6]; WT and APP^Lond/Swe+ mice, 10 mg/kg/d, chronic daily dosing study): not different among the four groups
Y-maze spontaneous alternation ([6]; dose-response study, WT and APP^Lond/Swe+ mice, 30 mg/kg): showed impaired spontaneous alternation behavior
Y-maze spontaneous alternation ([6]; dose-response study, WT mice, 30 mg/kg): showed impaired alternation behavior
Y-maze spontaneous alternation ([6]; dose-response study, WT mice, 3 and 10 mg/kg): did not affect their performance
Y-maze total arm entries ([6]; dose-response study, all groups): not different among groups
IL1β mRNA expression [7]: decreased the expression of the inflammatory cytokine IL1β
sociability test: preference mouse cup vs empty cup ([8]; APP^Lond/Swe+ mice, p < 0.05): showed a distinct preference for the cup containing a mouse over the empty cup
sociability test: preference mouse cup vs empty cup ([8]; WT mice): not significantly altered
sociability ([8]; dose-response study, 30 mg/kg): did not impair sociability
social discrimination: novel vs familiar mouse ([8]; dose-response study, APP^Lond/Swe+ mice, 3 mg/kg): showed a significant preference for a novel mouse over a familiar one
effects on intracellular Ca2+ compared with DKR-1051 ([9]; 100 µM): weaker than the effects of DKR-1051
effect on calcium response induced by DKR-1051 (100 µM) ([9]; SAS-0132 applied before DKR-1051, lower concentrations (0.1-30 µM)): significantly attenuated the DKR-0151-induced calcium response
calcium response ([9]; 100 µM): significant increases in intracellular Ca^2+
calcium response ([9]; concentrations up to 30 µM): fails to produce a significant calcium response
Ki [10]: 90 nM
blood chemistry and histopathology ([11]; WT mice, 10 mg/kg/d for 64 days, Supplemental tables 3-4): no signs of SAS- 0132 induced toxicity
locomotor activity in activity chamber vs vehicle ([11]; after 24 days of treatment): not significantly different
general health of treated animals ([11]; both chronic daily dosing studies, 3-30 mg/kg/d, 60-64 days): remained healthy and exhibited no detectable abnormalities
plasma levels ([12]; 10 mg/kg IV, SC and PO, up to 3 h post-administration): Detectable levels
bioavailability ([12]; 10 mg/kg oral): 7%
brain concentration ([12]; 10 mg/kg subcutaneous, 3 h post-administration): 3.8 µM
bioavailability ([12]; 10 mg/kg subcutaneous): 45%
concentration in brain homogenates ([12]; 24 h after single 10 mg/kg subcutaneous injection): 1.6 ng/g

CCOc1ccc2nc(SCCN3CCOCC3)[nH]c2c1 [afobazole]
neurotoxic microglia stimulation and apoptosis [13]: reduces neurotoxic microglia stimulation and apoptosis

CC(=O)[C@H]1CC[C@H]2[C@@H]3CCC4=CC(=O)CC[C@]4(C)[C@H]3CC[C@]12C [progesterone]
neurogenic and neuroprotective effects [14]: exerts neurogenic and neuroprotective effects
